Only some compounds are listed: those with a hit (about 11% of all), similar ones and a draw of the others.
SF-1 act – activators of human nuclear receptor SF-1. AID 522. CHO-K1 Gal4-SF-1 LBD luciferase reporter; % increase over DMSO SF-1-specific signal. activation, % at 10 µM. hit rate 1.9% among 65,000. Q13285;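 active means activation above the mean activation of all tested compounds plus 3 SD, cut at about 50% in these data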
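Test system: CHO-K1 cells co-transfected with Gal4 DBD–human SF-1 LBD, 5xGal4 luciferase reporter. Quantity: 4,000 cells per well. Compound: 10 µM only. Incubation: compound added 1 h post-seeding, 20 h exposure at 37 °C, 5% CO2. Detection: SteadyLite luciferase luminescence. Replication: one test per compound.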
M1 antagonist – blocks the rat M1 muscarinic receptor response to acetylcholine | P08482 | CHO-M1 cells, Fluo-4 calcium, ACh EC80 antagonist mode; hits give low values | B-score at 10 µM | hit rate 3.4% among 64,000 | AID 628;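 active means calcium fluorescence response, raw or row-and-column corrected B-score, differing from the plate sample mean either way at a set confidence level, mostly lower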
RORa activator – activators of human nuclear receptor RORA | activation, % at 10 µM | P35398 | CHO-K1 Gal4-RORA LBD luciferase reporter, luminescence; percent increase over mock-subtracted basal signal | hit rate 1.5% among 65,000;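 active means activation above the mean of all tested compounds plus 3 SD, cut at about 49% in these data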;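 further: 0% = DMSO-treated RORA cells and 100% = added signal equal to DMSO minus mock-transfected cells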
Target sequence (P35398 whole entry, looked up, the tested form may be a part): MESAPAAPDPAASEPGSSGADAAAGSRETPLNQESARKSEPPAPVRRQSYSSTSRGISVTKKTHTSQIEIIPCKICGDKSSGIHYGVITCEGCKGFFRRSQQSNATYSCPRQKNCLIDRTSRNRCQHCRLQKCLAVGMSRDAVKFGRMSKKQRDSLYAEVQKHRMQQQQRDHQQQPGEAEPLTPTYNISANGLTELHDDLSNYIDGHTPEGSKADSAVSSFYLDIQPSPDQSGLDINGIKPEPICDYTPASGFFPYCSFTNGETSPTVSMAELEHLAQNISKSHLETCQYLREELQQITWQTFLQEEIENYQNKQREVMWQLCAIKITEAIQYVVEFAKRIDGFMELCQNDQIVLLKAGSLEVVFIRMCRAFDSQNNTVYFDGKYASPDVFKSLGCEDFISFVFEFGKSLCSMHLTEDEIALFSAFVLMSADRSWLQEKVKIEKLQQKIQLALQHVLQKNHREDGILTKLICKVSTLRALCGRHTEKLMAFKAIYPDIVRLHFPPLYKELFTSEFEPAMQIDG
D1 mod – allosteric modulators of human D1 dopamine receptor; P21728; HEK293 D1, CRE-luciferase, dopamine EC30 potentiation; actives deviate in either direction; B-score at 10 µM; hit rate 5.9% among 58,000; AID 641;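 active means luminescence count or its row- and column-corrected plate score outside the 99.7% band of the plate's sample wells, on either side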
mHtt clearance – compounds clearing mutant huntingtin protein; HeLa Exon1htt(103Q)mCFP, aggregate imaging; zero = plate's median compound well; inhibition, % at 1.5 µM; hit rate 0.42% among 47,000;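 active means inhibition of aggregate fluorescence above about 70%, also judged a hit by eye on the cell image, limit read from the data, passing the limit was not always enough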;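 further: cells exposed to compound for three days before fixation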
M1 ag – M1 muscarinic receptor agonism | hit rate 3% among 64,000 | CHO-M1 cells, Fluo-4 calcium fluorescence, agonist mode; hits give high values | AID 626 | B-score at 10 µM;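 active means fluorescence rise, raw or as B-score row- and column-corrected plate score, outside the 99.7% band of its plate's samples, either direction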
D1 mod confirm – confirmation of human D1 dopamine receptor allosteric modulators | hit rate 88% among 2,200 | shares compounds with D1 mod | HEK293 D1 CRE-luciferase, dopamine EC30 potentiation; hits give high values | luminescence at 10 µM;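 active means luminescence in either of two replicates above the same-plate mean plus 3 SD of the low-dose dopamine control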
D1 ag no DA – secondary test of D1 modulators: activity without dopamine; shares compounds with D1 mod; HEK293 D1 CRE-luciferase, luminescence, no dopamine; hits give high values; luminescence at 10 µM; hit rate 0.8% among 1,900; in the data active means luminescence above about 3900
Isoprot counter – isoproterenol response counter-screen activity for D1 modulators; shares compounds with D1 mod; HEK293 D1 CRE-luciferase, isoproterenol EC30 counter-screen; calls only at 10 µM; AID 647; hit rate 63% among 2,200;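 active means luminescence in either replicate above plate mean of wells with a partly effective reference agonist dose plus 3 SD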;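 further: isoproterenol raises cAMP through native beta-adrenoceptor Gs so signal bypasses D1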
An asterisk follows results filed as active; i = inactive; / = not tested or not shown; + = active, no number.

SMILES | SF-1 act | M1 antagonist | RORa activator | D1 mod | mHtt clearance | M1 ag | D1 mod confirm | D1 ag no DA | Isoprot counter
CCOC(=O)c1oc2ccccc2c1NC(=O)c1ccccc1OC | -2.2 | 0.317 | -17.1 | 4.47* | -41.5 | 1.06 | 11400* | 1632 | +
COc1cc(C)c(C(C)C)cc1S(=O)(=O)N1CCN(C)CC1 | -13.9 | 0.52 | -2.1 | -1.24 | -9.2 | -0.569 | / | / | /
O=C(Nc1cccc(Cl)c1)N(CCN1CCOCC1)Cc1ccccc1F | / | / | / | / | -32.9 | / | / | / | /
COC(=O)n1c(SC)nc2ccccc21 | -3.7 | -1.32 | -16.3 | 5.61* | -8.0 | 0.104 | 11396* | 1220 | +
CC(C)OC(=O)c1nnn(-c2nonc2N)c1CSc1ccccn1 | -3.0 | -0.738 | 2.2 | 1.54 | -6.9 | -1.4 | / | / | /
c1ccc(-c2nc3nonc3nc2-c2ccccc2)cc1 | -26.5 | -1.9 | -38.9 | 6.77* | 14.7 | -0.325 | 6860* | 1656 | i
CCCC(=O)N1CCN(S(=O)(=O)c2cc(Cl)ccc2OC)CC1 | -3.8 | -0.22 | -14.0 | -0.0178 | 62.1 | 0.0328 | / | / | /
COc1ccc(CN2CCN(S(=O)(=O)c3ccc(F)cc3)CC2)cc1OC | 17.4 | 0.416 | -9.8 | 22.4* | 6.8 | 0.52 | 24864* | 1876 | +
CCS(=O)(=O)N1Cc2ccccc2CC1C(=O)N1CCN(c2cccc(C)c2C)CC1 (configuration not stated) | 4.6 | -0.137 | -15.2 | -0.0307 | -55.0 | 2.11 | / | / | /
COc1ccc(-n2nnc3c(=O)n(CC(=O)N4CCCc5ccccc54)cnc32)cc1 | 13.1 | -0.124 | 5.1 | / | / | 1.19 | / | / | /
CCCNC(=O)c1ccccc1NS(=O)(=O)c1ccc2c(c1)OCCO2 | -4.6 | -0.266 | 14.7 | -0.00432 | / | -0.207 | / | / | /
CCc1ccc(C2C(C#N)=C(N)SC(N)=C2C#N)s1 | -4.3 | -0.858 | 10.5 | 7.29* | / | 1.33 | 8708* | 1568 | +
CCOc1ccc(CC(=O)Nc2c(C(N)=O)oc3ccccc23)cc1OCC | -6.5 | 0.358 | 23.6 | 4.51* | / | 0.999 | 7352* | 1544 | i
COC(=O)c1ccc(CSc2ncnc3ccccc23)o1 | 13.7 | 0.545 | -25.3 | 4.55* | -282.3 | 0.881 | 9672* | / | +
CC1=C(C(=O)NCCCOC(C)C)C2(CCC(C)CC2)OC1=O (configuration not stated) | -8.3 | -0.747 | -20.4 | -0.0158 | / | -0.481 | / | / | /
COCCCNS(=O)(=O)c1ccc2c3c(cccc13)C(=O)S2 | -0.9 | -0.384 | -6.1 | 0.335 | 19.1 | 0.651 | / | / | /
CCOc1cccc2cc(C(=O)Nc3cc(C)on3)c(=O)oc12 | 7.9 | -0.845 | 2.1 | 2.6* | -9.6 | -0.572 | 4892 | 1608 | i
N#Cc1sc2nc3c(c(-c4ccco4)c2c1N)CCCC3 | -14.1 | 0.202 | -12.1 | 9.56* | 15.5 | -0.785 | 12060* | 1392 | +
Cc1ccc(Cn2c(SCC(C)C)nc3c2c(=O)[nH]c(=O)n3C)cc1 | -10.3 | -0.222 | -12.7 | 7.03* | -54.1 | -0.0253 | 15640* | 1512 | +
O=C1c2ccccc2C(=O)N1CCCc1nc(-c2ccncc2)no1 | / | / | / | / | 46.1 | / | / | / | /
O=c1c2ccccc2n(Cc2ccc(Cl)cc2)c(=O)n1Cc1ccco1 | 5.9 | 1.31 | -20.4 | 8.51* | / | -0.231 | 16764* | 1488 | +
NC1=NC2(CCN(Cc3ccccc3)CC2)n2c(nc3ccccc32)N1 | -4.9 | -0.887 | 7.6 | / | 28.9 | -0.954 | / | / | /
COc1ccc2oc(=O)c(C(=O)N3CCN(c4ccccc4)CC3)cc2c1 | 9.5 | 0.168 | 15.2 | -0.712 | 17.7 | -0.00959 | / | / | /
Cc1ccc(-c2nnc3n2N=C(c2ccccc2Br)CS3)cc1 | 4.8 | 0.242 | -4.7 | 16.4* | / | 0.449 | 15256* | 1688 | +
Cc1cc(C)n(-c2nc3c(c(=O)[nH]c(=O)n3C)n2Cc2ccccc2)n1 | 0.1 | 0.211 | 2.1 | 7.93* | / | -0.339 | 11052* | 1636 | +
